{"source": "ChEMBL document CHEMBL4699636", "about": "“Novel 2,7-Diazaspiro[4,4]nonane Derivatives to Inhibit Mouse and Human Osteoclast Activities and Prevent Bone Loss in Ovariectomized Mice without Affecting Bone Formation” (J Med Chem, 2020)", "key": {"Mus musculus [1]": {"test_system": "Mus musculus", "assay": "Antiosteoporotic activity in C57BL6/J mouse model of OVX-induced bone loss assessed as serum CTX-1 level […] at 20 mg/kg, ip BID for 4 weeks (165.38 +/- 54.93 %)", "assay_type": "functional"}, "Mus musculus [2]": {"test_system": "Mus musculus", "assay": "Antiosteoporotic activity in C57BL6/J mouse model of OVX-induced bone loss assessed as cortical thickness level in tibial diaphysis at 20 mg/kg, ip QD for 4 weeks by microCT analysis (179.27 +/- 7.57 um)", "assay_type": "functional"}, "Mus musculus [3]": {"test_system": "Mus musculus", "assay": "Antiosteoporotic activity in C57BL6/J mouse model of OVX-induced bone loss assessed as trabecular bone volume per tissue volume level in tibial metaphysis at 20 mg/kg, ip BID for 4 weeks by microCT analysis (17.49 +/- 2.91 %)", "assay_type": "functional"}, "Mus musculus [4]": {"test_system": "Mus musculus", "assay": "Antiosteoporotic activity in C57BL6/J mouse model of OVX-induced bone loss assessed as trabecular bone volume per tissue volume level in tibial metaphysis at 20 mg/kg, ip QD for 4 weeks by microCT analysis (17.49 +/- 2.91 %)", "assay_type": "functional"}, "[5]": {"assay": "Toxicity in C57BL6/J mouse model of OVX-induced bone loss assessed as effect on bone formation by measuring mineralizing surface per trabecular bone surface level in femoral metaphysis at 20 mg/kg, ip QD for 4 weeks by histomorphometry (27.90 +/ 8.22 %)", "assay_type": "organism-based", "conditions": "in vivo, 672 h"}, "Mus musculus [6]": {"test_system": "Mus musculus", "assay": "Antiosteoporotic activity in C57BL6/J mouse model of OVX-induced bone loss assessed as cortical thickness level in tibial diaphysis at 20 mg/kg, ip BID for 4 weeks by microCT analysis (179.27 +/- 7.57 um)", "assay_type": "functional"}, "Mus musculus [7]": {"test_system": "Mus musculus", "assay": "Antiosteoporotic activity in C57BL6/J mouse model of OVX-induced bone loss assessed as trabecular thickness level in femoral metaphysis at 20 mg/kg, ip QD for 4 weeks by histomorphometry (39.96 +/- 5.42 um)", "assay_type": "functional", "outline": "(§1)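 OVX mice, 12 weeks old, ip 20 mg/kg q.d. or b.i.d. for 4 weeks in CMC/Tween 80 vehicle. Distal right femur taken day 28. Static trabecular parameters measured on one 4-µm Masson-Goldner trichrome section, ROI 0.75 mm². n=10 per group, 9 in OVX+vehicle.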"}, "[8]": {"assay": "Toxicity in C57BL6/J mouse model of OVX-induced bone loss assessed as effect on osteoclast numbers per bone perimeter at 20 mg/kg, IP BID for 4 weeks", "assay_type": "organism-based", "conditions": "in vivo, 672 h", "outline": "as §1"}, "[9]": {"assay": "Toxicity in C57BL6/J mouse model of OVX-induced bone loss assessed as effect on bone formation by measuring mineralizing surface per trabecular bone surface level in femoral metaphysis at 20 mg/kg, ip BID for 4 weeks by histomorphometry (27.90 +/ 8.22 %)", "assay_type": "organism-based", "conditions": "in vivo, 672 h"}, "Mus musculus [10]": {"test_system": "Mus musculus", "assay": "Antiosteoporotic activity in C57BL6/J mouse model of OVX-induced bone loss assessed as structure model index level in tibial metaphysis at 20 mg/kg, ip QD for 4 weeks by microCT analysis (1.92 +/- 0.19)", "assay_type": "functional", "conditions": "dose […]"}, "[11]": {"assay": "Toxicity in C57BL6/J mouse model of OVX-induced bone loss assessed as effect on bone formation by measuring osteocalcin level at 20 mg/kg, ip QD for 4 weeks (1.62 +/ 0.21 m3/um2/y)", "assay_type": "organism-based", "conditions": "in vivo, 672 h"}, "Mus musculus [12]": {"test_system": "Mus musculus", "assay": "Antiosteoporotic activity in C57BL6/J mouse model of OVX-induced bone loss assessed as degree of anisotropy (range 0-1) level in tibial metaphysis at 20 mg/kg, ip QD for 4 weeks by microCT analysis (0.53 +/- 0.07)", "assay_type": "functional"}, "[13]": {"assay": "Toxicity in C57BL6/J mouse model of OVX-induced bone loss assessed as effect on bone formation by measuring osteoblast surface per trabecular bone surface level in femoral metaphysis at 20 mg/kg, ip BID for 4 weeks by histomorphometry (5.03 +/ 2.92 %)", "assay_type": "organism-based", "conditions": "in vivo, 672 h", "outline": "as §1"}, "[14]": {"assay": "Toxicity in C57BL6/J mouse model of OVX-induced bone loss assessed as effect on bone formation by measuring number of osteoblasts per bone surface level in femoral metaphysis at 20 mg/kg, ip BID for 4 weeks by histomorphometry (4.55 +/ 2.53 /mm)", "assay_type": "organism-based", "conditions": "in vivo, 672 h", "outline": "as §1"}, "Mus musculus [15]": {"test_system": "Mus musculus", "assay": "Antiosteoporotic activity in C57BL6/J mouse model of OVX-induced bone loss assessed as trabecular bone volume per tissue volume level in femoral metaphysis at 20 mg/kg, ip QD for 4 weeks by histomorphometry (11.67 +/- 2.37%)", "assay_type": "functional", "outline": "as §1"}, "Mus musculus [16]": {"test_system": "Mus musculus", "assay": "Antiosteoporotic activity in C57BL6/J mouse model of OVX-induced bone loss assessed as trabecular number level in femoral metaphysis at 20 mg/kg, ip BID for 4 weeks by histomorphometry (2.99 +/- 0.80 /mm)", "assay_type": "functional", "outline": "as §1"}, "[17]": {"assay": "Toxicity in C57BL6/J mouse model of OVX-induced bone loss assessed as effect on bone formation by measuring bone formation rate per trabecular bone surface level in femoral metaphysis at 20 mg/kg, ip BID for 4 weeks by histomorphometry ([…])", "assay_type": "organism-based", "conditions": "in vivo, 672 h"}, "[18]": {"assay": "Toxicity in C57BL6/J mouse model of OVX-induced bone loss assessed as effect on bone formation by measuring osteoblast surface per trabecular bone surface level in femoral metaphysis at 20 mg/kg, ip QD for 4 weeks by histomorphometry (5.03 +/ 2.92 %)", "assay_type": "organism-based", "conditions": "in vivo, 672 h", "outline": "as §1"}, "[19]": {"test_system": "Osteoclast (Homo sapiens)", "assay": "Inhibition of resorption activity of human peripheral blood cell-derived osteoclasts incubated for 48 hrs by Kossa-staining based assay"}, "Mus musculus [20]": {"test_system": "Mus musculus", "assay": "Antiosteoporotic activity in C57BL6/J mouse model of OVX-induced bone loss assessed as degree of anisotropy (range 0-1) level in tibial metaphysis at 20 mg/kg, ip BID for 4 weeks by microCT analysis (0.53 +/- 0.07)", "assay_type": "functional"}, "[21]": {"assay": "Toxicity in C57BL6/J mouse model of OVX-induced bone loss assessed as effect on bone formation by measuring osteocalcin level at 20 mg/kg, ip BID for 4 weeks […]", "assay_type": "organism-based", "conditions": "in vivo, 672 h"}, "Mus musculus [22]": {"test_system": "Mus musculus", "assay": "Antiosteoporotic activity in C57BL6/J mouse model of OVX-induced bone loss assessed as trabecular separation level in femoral metaphysis at 20 mg/kg, ip BID for 4 weeks by histomorphometry (319.80 +/- 106.52 um)", "assay_type": "functional", "outline": "as §1"}, "[23]": {"assay": "Toxicity in C57BL6/J mouse model of OVX-induced bone loss assessed as effect on body weight at 20 mg/kg, IP QD for 4 weeks", "assay_type": "organism-based", "conditions": "in vivo, 672 h", "outline": "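Body weight tracked in 12-week-old OVX C57BL6/J mice during 4 weeks of ip 20 mg/kg q.d. or b.i.d. dosing in 0.485% carboxymethylcellulose/3% Tween 80, 10 mL/kg.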"}}, "note": "pIC50: −log10 of the molar value."}
{"compound": "O=S1(=O)N(c2ccccc2)C[C@H](O)[C@]12CCN(Cc1ccc(Cl)cc1)C2", "note": "(racemic)", "values": [{"measurement": "Activity", "setting": "Mus musculus [1]", "value": 112.71, "unit": "%"}, {"measurement": "Activity", "setting": "Mus musculus [2]", "value": 187.72, "unit": "um"}, {"measurement": "Activity", "setting": "Mus musculus [3]", "value": 25.3, "unit": "%"}, {"measurement": "Activity", "setting": "Mus musculus [4]", "value": 19.48, "unit": "%"}, {"measurement": "Activity", "setting": "[5]", "value": 27.7, "unit": "%"}, {"measurement": "Activity", "setting": "Mus musculus [6]", "value": 193.5, "unit": "um"}, {"measurement": "Activity", "setting": "Mus musculus [7]", "value": 41.8, "unit": "µm"}, {"measurement": "Activity", "setting": "[8]", "value": "Non-Toxic"}, {"measurement": "Activity", "setting": "[9]", "value": 26.07, "unit": "%"}, {"measurement": "Activity_index", "setting": "Mus musculus [10]", "value": 1.88}, {"measurement": "Activity", "setting": "[11]", "value": 96.8, "unit": "%"}, {"measurement": "Activity_index", "setting": "Mus musculus [12]", "value": 0.5}, {"measurement": "Activity", "setting": "[13]", "value": 4.01, "unit": "%"}, {"measurement": "Activity", "setting": "[14]", "value": "3.63 /millimeter"}, {"measurement": "Activity", "setting": "Mus musculus [15]", "value": 12.02, "unit": "%"}, {"measurement": "Activity", "setting": "Mus musculus [16]", "value": "3.51 /millimeter"}, {"measurement": "Activity", "setting": "[17]", "value": 157.59, "unit": "um3/um2/yr"}, {"measurement": "Activity", "setting": "[18]", "value": 3.57, "unit": "%"}, {"measurement": "pIC50", "setting": "[19]", "value": 5.46}, {"measurement": "Activity_index", "setting": "Mus musculus [20]", "value": 0.45}, {"measurement": "Activity", "setting": "[21]", "value": 109.97, "unit": "%"}, {"measurement": "Activity", "setting": "Mus musculus [22]", "value": 251.29, "unit": "um"}, {"measurement": "Activity", "setting": "[23]", "value": "Non-Toxic"}]}
